Molecules are shown by their SMILES.

Data on 5 compounds can be found in PMC5933427 (Chemical Science, 2016).

The nature of data set [1]: Lipophilicity, shake-flask log Po/w. The data set is classed as physicochemical. The following applies: octanol/water.
For data set [2], the system named is A549 cells. The data set can be described thus: Annexin V/PI double staining, flow cytometry. Type of data set: cell-based, human. The note with it: 24 h; for apoptotic cells: A549, 10 μM, control 1.4 ± 0.02%; for effect of NAC pre-treatment on apoptosis-inducing capability: A549, NAC 10 mM. In short, it runs like this:
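A549 cells treated with test compound for 24 h, then double-labelled with annexin V and PI and analysed by flow cytometry. Early apoptotic cells scored as annexin V-positive/PI-negative, and late apoptotic/necrotic cells as annexin V-positive/PI-positive. Both fractions were counted as apoptotic.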

Data set [3] has as its system caspase-3/7 in A549 cells. Nature of the data set: Caspase-3/7 activity, Caspase-Glo assay. The data set is classed as cell-based, human. The following applies: A549, 10 μM, 12 h.
Data set [4] concerns A549 cells. Nature of the data set: Intracellular ATP quantification. Type of data set: cell-based, human. The following applies: for intracellular ATP level: A549, 10 μM, 6 h, control 86.3 ± 1.0 nM; for impact on intracellular ATP levels: A549, 6 h, versus control cells. The method, boiled down: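 A549 cells exposed for 6 h to vehicle or to test compound across several concentrations. Intracellular ATP content measured and reported in nM, relative to vehicle-treated control cells.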

For the next data set, the system named is A549. The data set can be described thus: MTT cytotoxicity assay. The data set is classed as cell-based, human. The note with it: 48 h; for IC50: read-out: IC50 A549, MTT. In short, it runs like this:
(§1)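 Cancer lines and normal LO2 cells were incubated with test compound for 48 h before viability was assessed. IC50 values reported as means ± SD.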

The test system of the next data set is LO2. Nature of the data set: MTT cytotoxicity assay. Type of data set: cell-based. The following applies: read-out: IC50 LO2, 48 h, human normal liver cells. In short, it runs like this: as §1
For a further data set, the system named is MDB-MA-231. Nature of the data set: MTT cytotoxicity assay. Type of data set: cell-based, human. The following applies: read-out: IC50 MDB-MA-231, 48 h. The method, boiled down: as §1
A further data set relates to HeLa. Nature of the data set: MTT cytotoxicity assay. Type of data set: cell-based, human. The following applies: read-out: IC50 HeLa, 48 h. In short, it runs like this:
as §1

Data set [5] relates to A549 cells. The data set can be described thus: MTT viability with NAC pretreatment. Type of data set: cell-based, human. The note with it: A549, NAC 10 mM 1 h, then 24 h.
In data set [6] the test system is cisplatin-resistant A549 (A549R). The data set can be described thus: MTT cytotoxicity assay. Type of data set: cell-based, human. The note with it: for cross-resistance with cisplatin: cisplatin-resistant A549R cells; for IC50: read-out: IC50 A549R, 48 h, MTT. The method, boiled down:
as §1

For data set [7], the system named is A549 cells. The data set can be described thus: Mitochondrial bioenergetics, Seahorse OCR. The data set is classed as cell-based, human. The note with it: for non-mitochondrial respiration: after rotenone/antimycin A; for ATP production (coupled respiration, OCR): oligomycin; for ATP production (coupled respiration, OCR) / basal OCR: versus control. The method, boiled down: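 Oxygen consumption rate of treated A549 cells measured on a Seahorse XF24 analyser. Sequential injections: oligomycin 0.75 μM, FCCP 0.6 μM, then rotenone 0.5 μM plus antimycin A 0.5 μM. OCR normalised to protein by BCA assay. Basal respiration = basal OCR minus post-rotenone/antimycin OCR. ATP-linked respiration = basal minus post-oligomycin OCR. Non-mitochondrial respiration = OCR remaining after rotenone/antimycin.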

In a further data set the test system is PC3. Nature of the data set: MTT cytotoxicity assay. The data set is classed as cell-based, human. The following applies: read-out: IC50 PC3, 48 h. In short, it runs like this: as §1
The subject of data set [8] is A549 cells. Nature of the data set: Cell cycle analysis, PI flow cytometry. Type of data set: cell-based, human. The note with it: A549, 2.5 μM, 24 h; control 57.4 ± 3.1%.
The test system of data set [9] is A549 cells. Nature of the data set: MMP analysis, JC-1 flow cytometry. The data set is classed as cell-based, human. The note with it: A549, 10 μM, 6 h, control 6.6 ± 0.7%.
In data set [10] the test system is A549 cells. The data set can be described thus: Intracellular ROS detection, H2DCFDA flow cytometry. The following applies: A549, 10 μM, 6 h. Type of data set: cell-based, human.
In data set [11] the test system is A549 cells. The data set can be described thus: MTT viability with z-VAD-fmk pretreatment. Type of data set: cell-based, human. The following applies: A549, z-VAD-fmk 50 μM 2 h, then 24 h.
The next data set relates to A549/LO2 coculture. The data set can be described thus: Co-culture model of A549 and LO2 cells, annexin V/PI. The data set is classed as cell-based, human. The following applies: 10 μM, 24 h, A549 Hoechst-prelabeled.
Data set [12] is described as follows: Stability of complex 2 by 1H NMR. Type of data set: physicochemical. The following applies: DMSO-d6/D2O (v/v, 7/3), 37 °C.
The test system of data set [13] is A549 cells. The data set can be described thus: Microarray gene chip analysis. The data set is classed as cell-based, human. The following applies: A549, 3 μM, 24 h.
Data set [14] deals with bovine serum albumin (BSA) (Bos taurus, UniProt P02769). Nature of the data set: Emission enhancement upon binding with BSA. The note with it: molar ratio BSA : Ir(III) 8 : 1.
Chain of bovine serum albumin (BSA) (P02769 25-607): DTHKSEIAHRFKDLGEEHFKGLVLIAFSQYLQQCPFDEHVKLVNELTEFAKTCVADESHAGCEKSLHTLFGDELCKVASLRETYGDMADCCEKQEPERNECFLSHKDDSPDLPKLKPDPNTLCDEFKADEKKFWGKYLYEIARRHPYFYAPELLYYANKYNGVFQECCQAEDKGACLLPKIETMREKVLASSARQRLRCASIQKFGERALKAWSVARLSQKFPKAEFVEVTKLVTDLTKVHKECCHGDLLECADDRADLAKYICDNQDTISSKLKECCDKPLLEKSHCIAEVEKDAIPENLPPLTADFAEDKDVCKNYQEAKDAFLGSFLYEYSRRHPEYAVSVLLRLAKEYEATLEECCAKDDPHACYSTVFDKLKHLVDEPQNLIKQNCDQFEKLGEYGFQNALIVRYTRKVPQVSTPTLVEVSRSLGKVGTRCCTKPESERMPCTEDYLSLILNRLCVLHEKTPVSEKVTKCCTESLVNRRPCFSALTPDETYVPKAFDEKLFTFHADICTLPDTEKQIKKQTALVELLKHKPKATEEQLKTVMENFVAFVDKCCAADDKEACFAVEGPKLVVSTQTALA

`ClCc1ccnc(-c2cc(CCl)ccn2)c1.F[P-](F)(F)(F)(F)F.Fc1c[c-]c(-c2ccccn2)c(F)c1.Fc1c[c-]c(-c2ccccn2)c(F)c1.[Ir+3]` [Complex 4]: the “Lipophilicity (log Po/w)” value in [1] came out at 2.12. In the data set on A549 cells [2], the apoptotic cells came out at 61.5 ± 1.1% and the “effect of NAC pre-treatment on apoptosis-inducing capability” value is given as “decreases the apoptosis-inducing capability”. Moreover, the “increase of caspase-3/7 activity” value in data set [3] is given as about 1.7 fold. In the data set on A549 cells [4], the “intracellular ATP level” value worked out at 20.2 ± 3.3 nM and the “impact on intracellular ATP levels” value is given as “significant dose-dependent decrease”. Further, the IC50 in the data set with A549 came out at 0.21 ± 0.02 µM. For the same compound, the IC50 in the data set on LO2 came out at 1.5 ± 0.1 µM. The half-inhibitory concentration (IC50) with MDB-MA-231 stood at 0.66 ± 0.05 µM. For the same compound, in the data set on HeLa, the half-maximal inhibitory concentration (IC50) stood at 1.8 ± 0.1 µM. In the data set with A549 cells [5], the “effect of NAC pre-treatment on antiproliferative potency” value was “significantly diminishes”. Besides, in data set [6], the cross-resistance with cisplatin entry is “not cross-resistant with cisplatin” and the IC50 was determined as 0.74 ± 0.05 µM. Further, in the data set with A549 cells [7], the non-mitochondrial respiration entry is “decrease”; the “ATP production (coupled respiration, OCR)” value was “dose-dependent decrease”; the “basal OCR” value is “decrease”. Besides, in the data set on PC3, the IC50 came out at 1.04 ± 0.09 µM. The “percentage of cells in the G0/G1 phase” value in the data set with A549 cells [8] is given as 88.8 ± 5.2%. In addition, the “percentage of cells with mitochondrial membrane depolarization” value in the data set with A549 cells [9] was 82.4 ± 7.6%. Further, the “increase of mean fluorescent intensity (MFI) of DCF” value in the data set with A549 cells [10] is reported as about 13.7 fold. Moreover, the “effect of z-VAD-fmk pre-treatment on antiproliferative activity” value in the data set on A549 cells [11] was “inhibits the antiproliferative activity”.
As to `F[P-](F)(F)(F)(F)F.OCc1ccnc(-c2cc(CO)ccn2)c1.[Ir+3].[c-]1ccccc1-c1ccccn1.[c-]1ccccc1-c1ccccn1` [Complex 1], the “Lipophilicity (log Po/w)” value in data set [1] turned out to be 0.23. In the data set with A549 cells [4], the “impact on intracellular ATP levels” value is “not obvious”. Moreover, the IC50 with A549 is 24 ± 2 µM; in the data set on LO2 it was over 100 µM; in the data set with MDB-MA-231, 24.5 ± 1.9 µM; in the data set with HeLa it was 10 ± 0.9 µM; in [6], 42.2 ± 2.7 µM; in the data set on PC3, over 100 µM.
For the compound `ClCc1ccnc(-c2cc(CCl)ccn2)c1.F[P-](F)(F)(F)(F)F.[Ir+3].[c-]1ccccc1-c1ccccn1.[c-]1ccccc1-c1ccccn1` [Complex 2], in [1], the “Lipophilicity (log Po/w)” value was 1.28. Besides, in the data set on A549 cells [2], the apoptotic cells turned out to be 17.5 ± 0.8% and the “effect of NAC pre-treatment on apoptosis-inducing capability” value is “decreases the apoptosis-inducing capability”. Further, the “increase of caspase-3/7 activity” value in data set [3] is reported as “approximately 1.6 fold”. Further, in the data set on A549 cells [4], the “intracellular ATP level” value is recorded as 30.2 ± 2.4 nM and the “impact on intracellular ATP levels” value is “significant dose-dependent decrease”. In addition, the “selectivity for cancerous A549 cells over noncancerous LO2 cells” value in the data set on A549 (from IC50 values) was about 11 fold. Further, the IC50 in the data set with A549 came out at 0.4 ± 0.02 µM. Also, the IC50 in the data set with LO2 was found to be 4.5 ± 0.3 µM. For the same compound, the IC50 in the data set with MDB-MA-231 amounted to 0.33 ± 0.02 µM. In addition, the IC50 in the data set on HeLa came out at 0.52 ± 0.04 µM. Besides, the “effect of NAC pre-treatment on antiproliferative potency” value in the data set with A549 cells [5] is given as “significantly diminishes”. The “selective killing of cancer cells in co-culture” value in the data set on A549/LO2 coculture is “most of the A549 cells (blue nuclei) are stained positively by both annexin V and PI, while the LO2 cells are still viable”. Also, the “complex invariant (intact)” value in data set [12] (48 h) was “about 98.5%”. Moreover, the “complex transformed (hydrolysis of chloromethyl groups)” value in data set [12] (7 days) is listed as “about 26.2%”. In addition, in data set [6], the cross-resistance with cisplatin result is “not cross-resistant with cisplatin” and the IC50 turned out to be 0.64 ± 0.04 µM. In the data set with A549 cells [13], the “No. of down-regulated genes sets (p< 0.05, FC> 2)” value is on record as 715 and the “No. of up-regulated genes sets (p< 0.05, FC> 2)” value was 507. Moreover, in the data set on A549 cells [7], the non-mitochondrial respiration entry is reported as “decrease”; the “ATP production (coupled respiration, OCR)” value is given as “dose-dependent decrease”; the “basal OCR” value is on record as “decrease”. In addition, the half-inhibitory concentration (IC50) in the data set on PC3 came out at 1.4 ± 0.1 µM. Besides, the “percentage of cells in the G0/G1 phase” value with A549 cells [8] is 85.3 ± 4.4%. The “percentage of cells with mitochondrial membrane depolarization” value with A549 cells [9] is 85.7 ± 1.7%. Also, the “increase of mean fluorescent intensity (MFI) of DCF” value in the data set with A549 cells [10] is listed as “approximately 5.5 fold”. Further, in the data set on A549 cells [11], the “effect of z-VAD-fmk pre-treatment on antiproliferative activity” value was “inhibits the antiproliferative activity”. Further, the “emission enhancement upon binding with BSA” value in data set [14] was about 11.6 fold.
With `N.N.[Cl][Pt][Cl]` [Cisplatin, reference compound], the IC50 worked out at 22.4 ± 2 µM in the data set with A549; 26.9 ± 1.9 µM with LO2; 27.5 ± 2.5 µM with MDB-MA-231; 18.8 ± 1.4 µM in the data set on HeLa; 120 ± 6.5 µM in data set [6]; 23.8 ± 2 µM in the data set on PC3.
Regarding `F[P-](F)(F)(F)(F)F.Fc1c[c-]c(-c2ccccn2)c(F)c1.Fc1c[c-]c(-c2ccccn2)c(F)c1.OCc1ccnc(-c2cc(CO)ccn2)c1.[Ir+3]` [Complex 3], the “Lipophilicity (log Po/w)” value in data set [1] was found to be 1.09. Also, the “impact on intracellular ATP levels” value with A549 cells [4] was “not obvious”. Also, the IC50 in the data set on A549 turned out to be 16.8 ± 1.2 µM; with LO2, 8.1 ± 0.5 µM; in the data set on MDB-MA-231, 12.3 ± 1.1 µM; in the data set with HeLa, 2.7 ± 0.2 µM; in data set [6], 17.8 ± 1.4 µM; with PC3 it was 38 ± 1.9 µM.
